Legend:
Neuraminidase [1] = molecular target: T1, Neuraminidase (Influenza A virus, UniProt B4URF0); assay: Inhibition of Influenza A virus (A/New Caledonia/20/1999(H1N1)) neuraminidase after 30 mins by fluorescence analysis
Neuraminidase [2] = molecular target: T1, Neuraminidase; assay: Inhibition of Influenza A virus (A/duck/Alberta/60/1976(H12N5)) neuraminidase after 30 mins by fluorescence analysis
Neuraminidase [3] = molecular target: T1, Neuraminidase; assay: Inhibition of Influenza A virus (A/Singapore/1/1957(H2N2)) neuraminidase after 30 mins by fluorescence analysis
Neuraminidase [4] = molecular target: T1, Neuraminidase; assay: Inhibition of Influenza A virus (A/Aichi/2/1968(H3N2)) neuraminidase after 30 mins by fluorescence analysis
Neuraminidase [5] = molecular target: T1, Neuraminidase; assay: Inhibition of Influenza A virus (A/Aichi/193/2004(H1N1)) neuraminidase after 30 mins by fluorescence analysis
Neuraminidase [6] = molecular target: T1, Neuraminidase; assay: Inhibition of Influenza A virus (A/California/07/2004(H3N2)) neuraminidase after 30 mins by fluorescence analysis
Neuraminidase [7] = molecular target: T1, Neuraminidase; assay: Inhibition of Influenza A virus (A/Hiroshima/52/2005(H3N2)) neuraminidase after 30 mins by fluorescence analysis
[8] = Inhibition of Influenza B virus (B/Yamagata/113/2005(Yamagata)) neuraminidase after 30 mins by fluorescence analysis
Outline: (§1)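 Virus NA source was mixed with compound in 32.5 mM MES-NaOH pH 6.5 with 4 mM CaCl2 and preincubated 10 min at room temperature. Reaction ran 30 min at room temperature with 100 μM (final) 4-MU-NANA. Fluorescence was read at ex 360/em 460 nm, in triplicate. IC50 came from linear regression of residual activity against log concentration, using concentrations giving 10–90% residual activity.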

[9] = Inhibition of Influenza B virus (B/Shiga/17/2002(Victoria)) neuraminidase after 30 mins by fluorescence analysis; outline: as §1
Neuraminidase [10] = molecular target: T1, Neuraminidase; assay: Inhibition of Influenza A virus (A/Yamagata/57/2002(H1N1)) neuraminidase after 30 mins by fluorescence analysis
[11] = Inhibition of Influenza B virus (B/Yamagata/87/2004(Yamagata)) neuraminidase after 30 mins by fluorescence analysis; outline: as §1
Neuraminidase [12] = molecular target: T1, Neuraminidase; assay: Inhibition of Influenza A virus (A/Shiga/5/2002(H3N2)) neuraminidase after 30 mins by fluorescence analysis
Neuraminidase [13] = molecular target: T1, Neuraminidase; assay: Inhibition of Influenza A virus (A/Aichi/169/2005(H1N1)) neuraminidase after 30 mins by fluorescence analysis
[14] = Inhibition of Influenza B virus (B/Tokushima/1/2005(Yamagata)) neuraminidase after 30 mins by fluorescence analysis; outline: as §1
Neuraminidase [15] = molecular target: T1, Neuraminidase; assay: Inhibition of Influenza A virus (A/seal/Massachusetts/1/1980(H7N7)) neuraminidase after 30 mins by fluorescence analysis
Neuraminidase [16] = molecular target: T1, Neuraminidase; assay: Inhibition of Influenza A virus (A/Saitama/80/2003(H3N2)) neuraminidase after 30 mins by fluorescence analysis
Neuraminidase [17] = molecular target: T1, Neuraminidase; assay: Inhibition of Influenza A virus (A/Saitama/78/2003(H1N1)) neuraminidase after 30 mins by fluorescence analysis
Neuraminidase [18] = molecular target: T1, Neuraminidase; assay: Inhibition of Influenza A virus (A/Tokushima/1/2005(H3N2)) neuraminidase after 30 mins by fluorescence analysis

T1 sequence (B4URF0 whole entry): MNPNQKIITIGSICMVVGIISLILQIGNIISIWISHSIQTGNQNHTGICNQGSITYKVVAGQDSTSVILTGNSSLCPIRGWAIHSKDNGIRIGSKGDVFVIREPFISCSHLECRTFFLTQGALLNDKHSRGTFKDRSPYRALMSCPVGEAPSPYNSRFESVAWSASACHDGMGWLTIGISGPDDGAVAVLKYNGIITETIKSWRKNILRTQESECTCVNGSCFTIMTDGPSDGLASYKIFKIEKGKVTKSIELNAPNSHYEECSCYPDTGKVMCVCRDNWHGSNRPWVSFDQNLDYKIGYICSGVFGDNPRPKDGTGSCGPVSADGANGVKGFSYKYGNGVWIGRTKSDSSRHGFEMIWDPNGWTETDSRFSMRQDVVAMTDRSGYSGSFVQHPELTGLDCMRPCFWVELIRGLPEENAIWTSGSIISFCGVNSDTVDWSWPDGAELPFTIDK

CCCCCCCC(=O)OC[C@@H](O)[C@@H](OC)[C@@H]1OC(C(=O)O)=C[C@H](NC(=N)N)[C@H]1NC(C)=O [LANINAMIVIR OCTANOATE]
IC50 (Neuraminidase [1]): 666 nM
IC50 (Neuraminidase [2]): 1140 nM
IC50 (Neuraminidase [3]): 128 nM
IC50 (Neuraminidase [4]): 164 nM
IC50 (Neuraminidase [5]): 983 nM
IC50 (Neuraminidase [6]): 135 nM
IC50 (Neuraminidase [7]): 69.1 nM
IC50 [8]: 3500 nM
IC50 [9]: 7680 nM
IC50 (Neuraminidase [10]): 1170 nM
IC50 [11]: 7790 nM
IC50 (Neuraminidase [12]): 64.2 nM
IC50 (Neuraminidase [13]): 664 nM
IC50 [14]: 3710 nM
IC50 (Neuraminidase [15]): 142 nM
IC50 (Neuraminidase [16]): 39.2 nM
IC50 (Neuraminidase [17]): 940 nM
IC50 (Neuraminidase [18]): 131 nM
